For series [1], the target named is Orotidine 5'-phosphate decarboxylase (Methanobacterium thermoautotrophicum, UniProt O26232). Kind of series: Reversible inhibition of Methanobacterium thermoautotrophicum ODCase. Also on record: species or system Methanothermobacter thermautotrophicus. Put shortly:
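Inhibitor levels span 0-1.0 µM up to 0-4.0 mM depending on compound. Rates from heat flow fitted to a competitive model for Ki; experiments in triplicate.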

The target of series [2] is T1, Uridine 5'-monophosphate synthase (Homo sapiens, UniProt P11172).
T1 sequence (P11172 whole entry): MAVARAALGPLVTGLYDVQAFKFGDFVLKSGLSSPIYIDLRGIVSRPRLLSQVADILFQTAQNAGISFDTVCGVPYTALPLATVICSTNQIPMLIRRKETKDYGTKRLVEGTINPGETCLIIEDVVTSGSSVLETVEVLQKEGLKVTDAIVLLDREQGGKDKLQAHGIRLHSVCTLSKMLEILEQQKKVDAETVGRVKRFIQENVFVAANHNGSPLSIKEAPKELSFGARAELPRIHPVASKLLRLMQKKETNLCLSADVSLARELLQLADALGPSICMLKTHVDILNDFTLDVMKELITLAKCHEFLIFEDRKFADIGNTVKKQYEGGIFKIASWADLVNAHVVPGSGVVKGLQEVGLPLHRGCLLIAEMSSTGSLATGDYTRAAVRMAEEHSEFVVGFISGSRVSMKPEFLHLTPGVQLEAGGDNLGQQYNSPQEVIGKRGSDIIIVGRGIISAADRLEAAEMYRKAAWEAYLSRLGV
Kind of series: Reversible inhibition of human ODCase. An outline of the steps:
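Human ODCase at 60 nM in 50 mM Tris, 1 mM DTT, assayed by ITC at 37 °C. Enzyme mixed with inhibitor (stocks in 50 mM Tris pH 7.5) and the reaction started with OMP, 15 or 20 µM final. Inhibitor ranges from 0-1.0 µM up to 0-500 µM. Ki from direct fit of decarboxylation rates; triplicates.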

A further series relates to SKW3. Kind of series: Induction of apoptosis in human SKW3 cells at 4 uM by annexin V/propidium iodide staining assay.
Series [3] in a line: Antitumor activity against human SKW3 cells after 3 days by WST1 assay. Format: functional, cell-based. The note with it: SKW3, 72 h. An outline of the steps: (§1)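 Cell lines grown in Iscove's MDM with 5% FCS, 50 µM 2-mercaptoethanol, penicillin and streptomycin; suspension lines kept at 0.5-1.5 × 10^6 cells/mL, adherent lines subconfluent. Cells seeded in triplicate at 10^4 cells/100 µL. Compounds were dissolved in water and added immediately at 0 to 100 µM final. WST.1 read at 440 nm on day 3; IC50 taken from OD versus concentration plots.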
A general note: Tetrazolium assays rely on reduction of a dye to a coloured formazan, in cell work by metabolically active cells.

For another series, the species on record is Homo sapiens. Kind of series: Induction of apoptosis in human OCI-My 2 cells 4 uM by […]/propidium iodide staining assay. Format: functional, cell-based. An outline of the steps: (§2)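 Cells seeded in duplicate at 10^5 cells/mL; inhibitors added straight after seeding at 4 µM final, water in control wells. Cells harvested every 24 h, washed in PBS, stained with Annexin V/propidium iodide (1:200) and analysed by FACS; apoptotic cells scored as Annexin V+/PI-, necrotic as Annexin V+/PI+.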

In the next series the test system is OCI-AML2. Kind of series: Antitumor activity against human OCI-AML2 cells after 3 days by WST1 assay. Format: functional, cell-based. To be noted: OCI-AML2, 72 h. Put shortly:
as §1

Series [4] can be described thus: Antitumor activity against human OCI-AML1 cells after 3 days by WST1 assay. It counts as functional, cell-based. The note with it: ML1, 72 h. Put shortly: as §1
The next series concerns ML1. Kind of series: Induction of apoptosis in human OCI-AML1 cells by […]/propidium iodide staining assay. Format: functional, cell-based. Put shortly:
as §2

A further series concerns OVCAR-4. Kind of series: Antitumor activity against human OVCAR4 cells after 3 days by WST1 assay. Format: functional, cell-based. The note with it: OVCAR-4, 72 h. An outline of the steps: as §1
Series [5] can be described thus: Antitumor activity against human OCI-My 2 cells after 3 days by WST1 assay. It counts as functional, cell-based. To be noted: 72 h. Put shortly: as §1
The test system of another series is PBMC. Kind of series: Cytotoxicity against human PBMC cells by WST1 assay. It counts as cell-based. An outline of the steps: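 Donor PBMCs isolated on Ficoll-Hypaque from blood diluted 1:1 in PBS, washed twice in PBS and stimulated with 3 µg/mL concanavalin A. Seeded in triplicate at 10^5 cells/100 µL; compounds in water added immediately, 0-100 µM final. WST.1 absorbance at 440 nm on day 3; IC50 from OD versus concentration plots.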

Series [6] in a line: Antitumor activity against human MDA468 cells after 3 days by WST1 assay. Format: functional, cell-based. To be noted: MDA-MB-468, 72 h. Put shortly:
as §1

The subject of another series is COLO 205. Kind of series: Antitumor activity against human COLO205 cells after 3 days by WST1 assay. Format: functional, cell-based. To be noted: COLO 205, 72 h. Put shortly:
as §1

For a further series, the system named is Hs-578T. Kind of series: Antitumor activity against human Hs 578T cells up to 4 uM after 3 days by WST1 assay. Format: functional, cell-based. An outline of the steps: as §1
The subject of another series is T47D. Kind of series: Antitumor activity against human T47D cells up to 4 uM after 3 days by WST1 assay. Format: functional, cell-based. An outline of the steps: as §1
For the next series, the system named is MCF7. Kind of series: Antitumor activity against human MCF7 cells after 3 days by WST1 assay. It counts as functional, cell-based. The note with it: MCF7, 72 h. Put shortly:
as §1

Series [7] can be described thus: Antitumor activity against human OCI-LY7 cells after 3 days by WST1 assay. It counts as functional, cell-based. The note with it: OCI-Ly7, 72 h. Put shortly: as §1
The test system of a further series is SNB-19. Kind of series: Antitumor activity against human SNB19 cells up to 4 uM after 3 days by WST1 assay. It counts as functional, cell-based. Put shortly: as §1
Series [8] in a line: Antitumor activity against human LOX cells after 3 days by WST1 assay. Format: functional, cell-based. To be noted: 72 h. An outline of the steps:
as §1

Series [9] can be described thus: Cytotoxicity against human CCD-967 cells up to 4 uM after 3 days by WST1 assay. It counts as cell-based. To be noted: ccd-967, 72 h. Put shortly: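 Cells grown in Iscove's MDM with 5% FCS, 50 µM 2-mercaptoethanol and antibiotics, kept subconfluent if adherent. Seeded in triplicate at 10^4 cells/100 µL with compounds (in water) added at once, 0 to 100 µM final. WST.1 formazan read at 440 nm on day 3; IC50 from OD versus concentration.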

For another series, the system named is OCI-Ly7. Kind of series: Induction of apoptosis in human OCI-LY7 cells 4 uM by […]/propidium iodide staining assay. It counts as functional, cell-based. Put shortly: as §2
In series [10] the target is T2, Uridine 5'-monophosphate synthase (Homo sapiens) (UniProt P11172).
T2 sequence (whole entry): T1 sequence (P11172 whole entry)
Kind of series: (§3) Irreversible inhibition of human ODCase.

Series [11] has as its target T1, Uridine 5'-monophosphate synthase. The description is as §3.
Series [12] deals with Methanothermobacter thermautotrophicus. Kind of series: (§4) Irreversible inhibition of Methanobacterium thermoautotrophicum ODCase.
A short description of series [13]: as §4. The arrangement: species or system Methanothermobacter thermautotrophicus.

Each structure is given as a SMILES string. pIC50, pKi: −log10 of the molar value. The source made the active and inactive calls. The calls are words filed in the database; no cut-off is given here. Some results are limits rather than exact numbers.

Sequence of Orotidine 5'-phosphate decarboxylase (O26232 whole entry): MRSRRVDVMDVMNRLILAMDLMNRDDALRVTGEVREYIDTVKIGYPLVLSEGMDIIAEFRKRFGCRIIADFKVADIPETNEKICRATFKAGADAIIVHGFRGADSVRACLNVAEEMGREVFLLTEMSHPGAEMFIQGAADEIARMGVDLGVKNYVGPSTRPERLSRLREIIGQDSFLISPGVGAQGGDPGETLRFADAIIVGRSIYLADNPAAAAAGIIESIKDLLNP

`Nc1c(F)c(=O)[nH]c(=O)n1[C@@H]1O[C@H](COP(=O)(O)O)[C@@H](O)[C@H]1O`: the figures for the pKi in series [1] and in series [2] were 4.94 and 4.78, respectively.
On to `[N-]=[N+]=Nc1c(F)c(=O)[nH]c(=O)n1[C@@H]1O[C@H](CO)[C@@H](O)[C@H]1O`, for which the outcome in the series on SKW3, in the series listed under Homo sapiens, in the series on ML1 and with OCI-Ly7 was Active. Moreover, the pIC50 is 6.40 in series [3]; 6.15 in the series on OCI-AML2; 6.22 in series [4]; 5.82 with OVCAR-4; 6.22 in series [5]; below 5.00 in the series on PBMC. Further, the pIC50 in series [6] was 5.74; in the series with COLO 205, 5.42; with MCF7, 6.00; in series [7] it was 6.15; in series [8], 5.64. The result with Hs-578T, in the series on T47D and in the series on SNB-19 was inactive. Further, in series [9], the Activity result was “Not Active”.
Consider `O=c1[nH]c(=O)n([C@@H]2O[C@H](COP(=O)(O)O)[C@@H](O)[C@H]2O)cc1F`, for which the figures for the pKi in series [1] and in [2] were 3.19 and 4.01, respectively.
`O=c1[nH]c(=O)n([C@@H]2O[C@H](COP(=O)(O)O)[C@@H](O)[C@H]2O)c(I)c1F` returned a Kinact in series [10] of 158 h⁻¹. The compound also showed a pKi in series [11] of 5.96.
In the case of `Nc1c(F)c(=O)[nH]c(=O)n1[C@@H]1O[C@H](CO)[C@@H](O)[C@H]1O`, the outcome in the series with SKW3, in the series filed under Homo sapiens, in the series on ML1 and in the series on OCI-Ly7 was Active. The pIC50 in series [3] was 6.22; in the series with OCI-AML2, 6.05; in series [4], 6.15; in the series on OVCAR-4 it was 5.70; in series [5], 6.05; in the series on PBMC it was below 5.00. Also, the pIC50 in [6] is 5.59; in the series on COLO 205, 5.48; in the series with MCF7 it was 5.85; in [7], 5.89; in series [8] it was 5.47. Also, the result in the series with Hs-578T, in the series on T47D and in the series with SNB-19 was inactive. Besides, the Activity result in [9] was “Not Active”.
Consider `CCc1c(F)c(=O)[nH]c(=O)n1[C@@H]1O[C@H](COP(=O)(O)O)[C@@H](O)[C@H]1O`, for which the pKi in series [1] is 4.54; in series [2], 6.46.
Take `[N-]=[N+]=Nc1c(F)c(=O)[nH]c(=O)n1[C@@H]1O[C@H](COP(=O)(O)O)[C@@H](O)[C@H]1O`: the pKi was 6.44 in [1] and 4.74 in series [11]. Also, the Kinact in series [10] amounted to 41 h⁻¹.
For `[N-]=[N+]=Nc1cc(=O)[nH]c(=O)n1[C@@H]1O[C@H](COP(=O)(O)O)[C@@H](O)[C@H]1O`, the pKi in [1] is 6.70; in [13], 6.22. The Kinact in series [12] came to 61.2 h⁻¹.

A word on the pKi: it is the negative decadic logarithm of the Ki, by convention in mol/L. Broadly, the pIC50 is the negative decadic logarithm of the IC50, by convention in mol/L. Read a high pIC50 as a low IC50.
